These results are taken from ChEMBL document CHEMBL5543089, “Discovery of a novel, highly potent EZH2 PROTAC degrader for targeting non-canonical oncogenic functions of EZH2” (Eur J Med Chem, 2024).

The target in data set [1] is T1, von Hippel-Lindau disease tumor suppressor/Histone-lysine N-methyltransferase EZH2 (Homo sapiens, UniProt Q15910+P40337). The experiment in a line: PROTAC activity at VHL/EZH2 degradation in hMLLr AML cell line EOL1 cells assessed as protein degradation at 0.1 uM measured after 24 hrs by Western blot analysis. The class given is cell-based. The method in brief: (§1)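 Cells were seeded at 0.5–2 million per well and treated for 24 h, or for the stated times at 300 nM in the time course. Lysis was in RIPA with protease inhibitors; ~10 μg protein was run on SDS-PAGE and blotted to PVDF. Detection used fluorescent immunoblotting for EZH2, EED and SUZ12, with β-actin as loading control. Blots are representative of two biological experiments.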
In general terms: In western blotting, separated proteins are transferred to a membrane and probed.
Target sequence in this assay (P40337 whole entry, looked up): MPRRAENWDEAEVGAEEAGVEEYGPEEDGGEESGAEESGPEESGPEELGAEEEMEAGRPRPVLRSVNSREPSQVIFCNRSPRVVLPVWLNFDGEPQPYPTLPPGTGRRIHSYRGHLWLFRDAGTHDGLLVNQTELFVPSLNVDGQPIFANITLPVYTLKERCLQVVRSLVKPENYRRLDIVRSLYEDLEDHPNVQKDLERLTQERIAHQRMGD
Target sequence in this assay (Q15910 whole entry, looked up): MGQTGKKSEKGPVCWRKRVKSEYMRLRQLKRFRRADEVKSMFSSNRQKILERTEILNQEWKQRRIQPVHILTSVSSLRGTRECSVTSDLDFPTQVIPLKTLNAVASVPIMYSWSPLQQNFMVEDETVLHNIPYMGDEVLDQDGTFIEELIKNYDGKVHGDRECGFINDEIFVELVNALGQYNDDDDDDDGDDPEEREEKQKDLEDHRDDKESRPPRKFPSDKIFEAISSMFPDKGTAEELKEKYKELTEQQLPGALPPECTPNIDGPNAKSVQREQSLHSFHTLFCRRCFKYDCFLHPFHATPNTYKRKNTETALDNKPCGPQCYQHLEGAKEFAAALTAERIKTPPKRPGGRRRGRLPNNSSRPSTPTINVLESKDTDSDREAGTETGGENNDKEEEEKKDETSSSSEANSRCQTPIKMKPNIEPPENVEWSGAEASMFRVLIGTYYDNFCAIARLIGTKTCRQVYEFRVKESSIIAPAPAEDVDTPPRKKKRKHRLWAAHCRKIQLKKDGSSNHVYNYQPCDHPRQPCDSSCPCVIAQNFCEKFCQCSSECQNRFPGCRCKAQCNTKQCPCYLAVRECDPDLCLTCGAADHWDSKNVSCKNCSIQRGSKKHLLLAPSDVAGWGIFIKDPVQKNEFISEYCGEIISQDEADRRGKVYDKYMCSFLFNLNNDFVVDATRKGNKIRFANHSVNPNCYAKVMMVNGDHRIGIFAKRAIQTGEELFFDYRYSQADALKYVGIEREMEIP

For data set [2], the target named is T1, von Hippel-Lindau disease tumor suppressor/Histone-lysine N-methyltransferase EZH2. The experiment in a line: PROTAC activity at VHL/EZH2 degradation in hMLLr AML cell line EOL1 cells assessed as protein degradation measured after 24 hrs by Western blot analysis. The class given is cell-based. The gist of the method: as §1
Target sequence in this assay (Q15910 whole entry): as the sequence (Q15910 whole entry, looked up) above
Target sequence in this assay (P40337 whole entry): as the sequence (P40337 whole entry, looked up) above
Data set [3] deals with von Hippel-Lindau disease tumor suppressor/Polycomb protein SUZ12 (Homo sapiens) (UniProt Q15022+P40337). The data set can be described thus: PROTAC activity at VHL/SUZ12 degradation in MLLr AML cell line human EOL1 cells assessed as protein degradation at 1 to 1000 nM […] measured after 1 to 24 hrs by Western blot analysis. To be noted: dose 1-1000 nM, time 1-24 hrs. It counts as cell-based. The gist of the method: as §1

The target of data set [4] is T1, von Hippel-Lindau disease tumor suppressor/Histone-lysine N-methyltransferase EZH2. The experiment in a line: PROTAC activity at VHL/EZH2 degradation in MLLr AML cell line human EOL1 cells assessed as protein degradation at 0.5 uM measured after 24 hrs by Western blot analysis. It counts as cell-based. The method in brief:
as §1
Target sequence in this assay (P40337 whole entry, looked up): as above
Target sequence in this assay (Q15910 whole entry, looked up): as the sequence (Q15910 whole entry, looked up) above

Data set [5] has the same target. The experiment in a line: PROTAC activity at VHL/EZH2 degradation in MLLr AML cell line human EOL1 cells assessed as protein degradation at 0.5 uM measured after 24 hrs in presence of 0.05 uM MLN4924 by Western blot analysis. The class given is cell-based. The method in brief:
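EOL-1 cells were pre-treated for 2 h with MLN4924 (0.05 μM), EPZ-6438 (5 μM) or VHL-1 (5 μM), then given 0.5 μM degrader for 24 h. EZH2 was assessed by Western blot against β-actin. Blots are representative of two biological experiments.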
Target sequence in this assay (P40337 whole entry, looked up): as the sequence (P40337 whole entry, looked up) above
Target sequence in this assay (Q15910 whole entry, looked up): as the sequence (Q15910 whole entry, looked up) above

Data set [6] deals with Histone-lysine N-methyltransferase, H3 lysine-79 specific (Homo sapiens) (UniProt Q8TEK3). The experiment in a line: Inhibition of human DOT1L assessed as methyltransferase at 10 uM by radioisotope based MT HotSpot assay relative to control. The gist of the method:
(§2)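 Radioisotope-based methyltransferase assay (MT HotSpot) run by a contract lab. Compound was tested at 10 μM against a panel of 20 methyltransferases, in duplicate. Values are means ± SD of two replicates.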

Data set [7] concerns the target Histone-lysine N-methyltransferase 2A (Homo sapiens) (UniProt Q03164). The data set can be described thus: Inhibition of human MLL1 assessed as methyltransferase activity using Nucleosomes as substrate at 10 uM by radioisotope based MT HotSpot assay relative to control. The gist of the method: as §2
Data set [8] concerns the target Histone-lysine N-methyltransferase NSD2 (Homo sapiens) (UniProt O96028). The experiment in a line: Inhibition of human NSD2 assessed as methyltransferase activity using Nucleosomes as substrate at 10 uM by radioisotope based MT HotSpot assay relative to control. The method in brief:
as §2

Data set [9] is filed under the species Homo sapiens. The experiment in a line: Inhibition of human PRMT1 assessed as methyltransferase activity using Histone H4 /H4 (1-15)-Biotin as substrate at 10 uM by radioisotope based MT HotSpot assay relative to control. The gist of the method:
as §2

Data set [10] concerns the target Histone-arginine methyltransferase CARM1 (Homo sapiens) (UniProt Q86X55). The experiment in a line: Inhibition of human PRMT4 assessed as methyltransferase activity using Histone H3 as substrate at 10 uM by radioisotope based MT HotSpot assay relative to control. The method in brief:
as §2

For data set [11], the target named is Protein arginine N-methyltransferase 7 (Homo sapiens) (UniProt Q9NVM4). The experiment in a line: Inhibition of human PRMT7 assessed as methyltransferase activity using GST-GAR as substrate at 10 uM by radioisotope based MT HotSpot assay relative to control. The gist of the method:
as §2

The target of data set [12] is Histone-lysine N-methyltransferase SETD7 (Homo sapiens) (UniProt Q8WTS6). The data set can be described thus: Inhibition of human SET7/9 assessed as methyltransferase activity using Core histone as substrate at 10 uM by radioisotope based MT HotSpot assay relative to control. The method in brief:
as §2

For data set [13], the target named is Histone-lysine N-methyltransferase SMYD3 (Homo sapiens) (UniProt Q9H7B4). The experiment in a line: Inhibition of human SMYD3 assessed as methyltransferase activity using MEKK2 as substrate at 10 uM by radioisotope based MT HotSpot assay relative to control. The method in brief:
as §2

Data set [14] has as its system MV4-11. The experiment in a line: Anti-proliferative activity against human MV4-11 cells assessed as cell viability measured after 5 days incubation by CCK-8 assay. It counts as functional, cell-based. The conditions noted are these: MV4-11, 120 h. The method in brief: (§3)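 Cells plated at 3,000–10,000 per well and exposed to serial dilutions for 5 days at 37 °C. CCK-8 (1x) was added for 2–4 h, with absorbance read at 450 nm against a 690 nm reference. IC50 was taken from curve fits. Leukemia lines were grown in RPMI-1640, K562 in IMDM and MDA-MB-468 in DMEM, all with 10 % FBS. Values are means ± SD of two biological experiments (three for BT549 and MDA-MB-468).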
On the technique in general: Tetrazolium assays rely on reduction of a dye to a coloured formazan, in cell work by metabolically active cells.

The test system of data set [15] is RS4-11. The data set can be described thus: Anti-proliferative activity against human RS4-11 cells assessed as cell viability measured after 5 days incubation by CCK-8 assay. It counts as functional, cell-based. To be noted: RS4-11, 120 h. The gist of the method: as §3
Data set [16] has as its target T1, von Hippel-Lindau disease tumor suppressor/Histone-lysine N-methyltransferase EZH2. The data set can be described thus: PROTAC activity at VHL/EZH2 degradation in human MDA-MB-468 cells assessed as protein degradation at 0.1 to 3 uM measured after 48 hrs by Western blot analysis. The class given is cell-based. The conditions noted are these: dose 0.1-3 µM. The gist of the method:
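BT549 (RPMI-1640) and MDA-MB-468 (DMEM) cells were treated for 48 h. RIPA lysates (~10 μg) were immunoblotted for EZH2 with β-actin as loading control. Blots are representative of three biological experiments.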
Target sequence in this assay (P40337 whole entry, looked up): as the sequence (P40337 whole entry, looked up) above
Target sequence in this assay (Q15910 whole entry, looked up): as the sequence (Q15910 whole entry, looked up) above

For data set [17], the system named is BT-549. The data set can be described thus: Anti-proliferative activity against human BT-549 cells assessed as cell growth inhibition measured after 5 days incubation by CCK-8 assay. The class given is functional, cell-based. The conditions noted are these: BT-549, 120 h. The gist of the method: as §3
Data set [18] has as its system BT-549. The experiment in a line: Anti-proliferative activity against human BT-549 cells spheroid TNBC model assessed as decrease in cell viability at 2.5 to 20 uM by Cell Titer Glo 3D assay. The conditions noted are these: dose 2.5-20 µM. It counts as functional, cell-based. The method in brief: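 BT549 cells were coated with nanoshuttle (1 μL per 2000 cells, 24 h) and magnetically levitated in low-adhesion plates. They were grown 7 days at 37 °C until a single solid spheroid formed, then treated 5 d with compound or DMSO. Spheroid area was measured from images, and viability by CellTiter-Glo 3D. Data are means ± SD of three biological experiments, analysed by one-way ANOVA.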
For orientation: In ATP-based viability assays light output follows the ATP content of the culture.

The nature of data set [19]: Cmax in mouse at 50 mg/kg, ip measured after 4 hrs. It counts as ADME, organism-based. To be noted: in vivo.
Data set [20] deals with Histone-lysine N-methyltransferase EHMT1 (Homo sapiens) (UniProt Q9H9B1). The experiment in a line: Inhibition of human GLP assessed as methyltransferase activity using Histone H3 as substrate at 10 uM by radioisotope based MT HotSpot assay relative to control.
Data set [21] has as its target Histone-lysine N-methyltransferase SUV39H2 (Homo sapiens) (UniProt Q9H5I1). The data set can be described thus: Inhibition of human SUV39H2 assessed as methyltransferase activity using Histone H3 as substrate at 10 uM by radioisotope based MT HotSpot assay relative to control.

pIC50: −log10 of the molar value. The source made the active and inactive calls. No cut-off for these calls is given here. Some results are limits rather than exact numbers.

Sequence of Histone-arginine methyltransferase CARM1 (Homo sapiens) (Q86X55 whole entry): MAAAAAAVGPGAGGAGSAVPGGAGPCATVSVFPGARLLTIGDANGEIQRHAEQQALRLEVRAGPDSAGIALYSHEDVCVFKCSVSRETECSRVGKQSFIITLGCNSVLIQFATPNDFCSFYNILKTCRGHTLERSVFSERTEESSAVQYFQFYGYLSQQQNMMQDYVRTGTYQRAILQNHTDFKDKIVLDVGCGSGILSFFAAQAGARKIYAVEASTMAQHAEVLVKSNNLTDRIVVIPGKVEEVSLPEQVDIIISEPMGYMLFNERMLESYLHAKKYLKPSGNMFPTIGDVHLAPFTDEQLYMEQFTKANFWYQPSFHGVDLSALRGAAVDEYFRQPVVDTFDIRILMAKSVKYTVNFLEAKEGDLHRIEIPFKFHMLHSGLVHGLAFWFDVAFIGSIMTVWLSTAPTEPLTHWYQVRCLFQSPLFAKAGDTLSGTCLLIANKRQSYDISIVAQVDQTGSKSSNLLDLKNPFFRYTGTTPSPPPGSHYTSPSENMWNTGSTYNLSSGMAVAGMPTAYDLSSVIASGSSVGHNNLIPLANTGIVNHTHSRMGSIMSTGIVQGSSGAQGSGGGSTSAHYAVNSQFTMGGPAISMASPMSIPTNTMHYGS
Sequence of Histone-lysine N-methyltransferase SMYD3 (Homo sapiens) (Q9H7B4 whole entry): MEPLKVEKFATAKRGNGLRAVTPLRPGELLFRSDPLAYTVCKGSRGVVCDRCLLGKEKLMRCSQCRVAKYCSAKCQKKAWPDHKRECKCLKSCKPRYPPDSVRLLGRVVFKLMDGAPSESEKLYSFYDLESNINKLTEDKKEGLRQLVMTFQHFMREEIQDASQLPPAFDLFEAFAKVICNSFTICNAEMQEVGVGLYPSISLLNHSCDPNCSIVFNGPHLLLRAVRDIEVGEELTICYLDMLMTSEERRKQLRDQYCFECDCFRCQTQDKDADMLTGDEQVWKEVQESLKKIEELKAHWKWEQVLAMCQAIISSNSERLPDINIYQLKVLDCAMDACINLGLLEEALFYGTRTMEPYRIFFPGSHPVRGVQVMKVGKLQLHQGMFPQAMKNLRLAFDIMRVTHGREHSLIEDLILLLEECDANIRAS
Sequence of Histone-lysine N-methyltransferase EHMT1 (Homo sapiens) (Q9H9B1 whole entry, looked up): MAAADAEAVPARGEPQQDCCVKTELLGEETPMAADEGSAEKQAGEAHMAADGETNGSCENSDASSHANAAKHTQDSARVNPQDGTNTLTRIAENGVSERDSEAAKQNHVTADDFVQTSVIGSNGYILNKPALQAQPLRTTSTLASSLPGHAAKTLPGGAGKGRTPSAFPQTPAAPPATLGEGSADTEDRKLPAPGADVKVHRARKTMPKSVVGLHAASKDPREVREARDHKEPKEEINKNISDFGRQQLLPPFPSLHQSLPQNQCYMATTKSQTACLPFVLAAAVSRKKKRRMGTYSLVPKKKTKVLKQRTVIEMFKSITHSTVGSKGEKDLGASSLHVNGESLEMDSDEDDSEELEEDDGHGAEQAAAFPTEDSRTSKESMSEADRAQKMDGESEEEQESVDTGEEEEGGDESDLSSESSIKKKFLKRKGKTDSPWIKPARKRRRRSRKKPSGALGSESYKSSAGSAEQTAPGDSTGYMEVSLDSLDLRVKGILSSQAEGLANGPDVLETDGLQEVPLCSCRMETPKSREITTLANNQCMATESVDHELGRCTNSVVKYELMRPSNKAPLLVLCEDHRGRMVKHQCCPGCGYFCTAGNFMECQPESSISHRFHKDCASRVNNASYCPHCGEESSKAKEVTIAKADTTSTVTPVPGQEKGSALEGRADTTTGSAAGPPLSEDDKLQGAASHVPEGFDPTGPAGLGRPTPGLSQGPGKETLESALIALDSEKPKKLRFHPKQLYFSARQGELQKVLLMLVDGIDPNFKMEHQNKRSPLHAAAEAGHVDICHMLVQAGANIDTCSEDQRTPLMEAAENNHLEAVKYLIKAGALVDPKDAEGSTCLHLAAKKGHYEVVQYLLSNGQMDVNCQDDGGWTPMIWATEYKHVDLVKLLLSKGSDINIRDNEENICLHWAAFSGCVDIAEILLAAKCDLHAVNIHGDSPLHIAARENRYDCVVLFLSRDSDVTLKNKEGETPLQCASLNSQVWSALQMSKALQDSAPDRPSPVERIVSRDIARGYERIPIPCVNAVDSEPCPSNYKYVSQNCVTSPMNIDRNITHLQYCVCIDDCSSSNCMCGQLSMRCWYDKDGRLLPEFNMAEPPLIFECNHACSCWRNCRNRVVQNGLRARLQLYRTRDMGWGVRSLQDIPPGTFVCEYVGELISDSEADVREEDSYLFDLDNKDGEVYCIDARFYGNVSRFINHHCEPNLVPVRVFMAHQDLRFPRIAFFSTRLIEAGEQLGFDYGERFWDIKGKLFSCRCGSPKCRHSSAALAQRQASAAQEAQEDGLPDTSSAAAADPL
Sequence of Protein arginine N-methyltransferase 7 (Homo sapiens) (Q9NVM4 whole entry): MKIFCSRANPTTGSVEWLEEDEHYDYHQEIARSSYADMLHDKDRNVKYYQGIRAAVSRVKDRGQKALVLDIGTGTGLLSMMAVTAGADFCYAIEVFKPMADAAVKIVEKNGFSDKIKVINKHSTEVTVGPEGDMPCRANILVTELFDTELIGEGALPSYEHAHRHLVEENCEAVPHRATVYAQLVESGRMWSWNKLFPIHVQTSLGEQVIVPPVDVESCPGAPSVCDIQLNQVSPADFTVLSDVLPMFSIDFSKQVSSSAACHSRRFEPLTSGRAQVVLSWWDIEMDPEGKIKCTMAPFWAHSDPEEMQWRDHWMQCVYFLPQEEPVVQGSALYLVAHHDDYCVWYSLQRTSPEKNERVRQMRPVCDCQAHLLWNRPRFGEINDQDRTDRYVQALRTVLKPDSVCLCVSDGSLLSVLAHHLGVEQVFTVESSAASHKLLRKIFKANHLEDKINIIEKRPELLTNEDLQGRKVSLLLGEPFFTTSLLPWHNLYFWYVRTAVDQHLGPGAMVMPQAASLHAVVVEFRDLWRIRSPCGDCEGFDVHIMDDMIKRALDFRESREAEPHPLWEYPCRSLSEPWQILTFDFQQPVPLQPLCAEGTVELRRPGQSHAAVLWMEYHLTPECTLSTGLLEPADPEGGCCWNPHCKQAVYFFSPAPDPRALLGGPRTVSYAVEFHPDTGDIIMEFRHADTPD
Sequence of Histone-lysine N-methyltransferase SUV39H2 (Homo sapiens) (Q9H5I1 whole entry, looked up): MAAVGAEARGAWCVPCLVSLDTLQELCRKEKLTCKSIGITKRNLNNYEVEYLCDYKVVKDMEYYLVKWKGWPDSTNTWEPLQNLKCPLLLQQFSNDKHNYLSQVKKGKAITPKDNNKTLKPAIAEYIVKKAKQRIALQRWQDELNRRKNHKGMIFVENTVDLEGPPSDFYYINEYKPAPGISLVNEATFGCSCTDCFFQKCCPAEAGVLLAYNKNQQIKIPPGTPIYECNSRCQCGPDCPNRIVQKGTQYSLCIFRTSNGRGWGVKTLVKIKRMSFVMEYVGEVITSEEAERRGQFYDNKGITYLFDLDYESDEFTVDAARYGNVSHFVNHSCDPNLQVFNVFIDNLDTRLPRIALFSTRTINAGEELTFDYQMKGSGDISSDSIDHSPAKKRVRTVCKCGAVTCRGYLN

As a reminder, the DC50 is the concentration giving 50% degradation. In general, inhibition refers to the share of the control response that was lost under treatment. As a reminder, the pIC50 is the IC50 on a negative log10 scale, so that one unit is a factor of ten. Broadly, the Cmax is the maximum level reached in the sampled fluid or tissue. For `CCN(c1cc(-c2ccc(CN3CCN(CCC(=O)NCCCCCCCCCCC(=O)N[C@H](C(=O)N4C[C@H](O)C[C@H]4C(=O)NCc4ccc(-c5scnc5C)cc4)C(C)(C)C)CC3)cc2)cc(C(=O)NCc2c(C)cc(C)[nH]c2=O)c1C)C1CCOCC1`, the Activity in [1] was 100%. Also, the DC50 in data set [2] amounted to 34.4 nM. Besides, the outcome in data set [3], in data set [4], in data set [16] and in data set [18] was Active. Also, the result in [5] was inactive. Besides, the inhibition in data set [6], in data set [7], in data set [8], in data set [9], in data set [10] and in data set [11] was less than 50% in each case. The inhibition in [12], in data set [13], in [20] and in data set [21] was less than 50% throughout. The negative-log IC50 (pIC50) in data set [14] is 6.77; in data set [15], 6.39; in [17] it was 5.84. The Cmax in data set [19] stood at 3.9 µM.
